From ChEMBL document CHEMBL4513216, “Probing the Open Global Health Chemical Diversity Library for Multistage-Active Starting Points for Next-Generation Antimalarials” (ACS Infect Dis, 2020)

Assay: Toxicity liver stage against HepG2, at 10uM
Format: cell-based
Design: test concentration 10 uM, cell line HepG2-A16-CD81EGFP
Conditions: human, HepG2-A16-CD81EGFP cells; read-out: INHIBITION
In short: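 Uninfected HepG2-A16-CD81EGFP cells, 3 × 10^3 per well, 1536-well, plated on prespotted compound at 10 μM final, parasite-free screening media added to match infected plates; puromycin 10 μM positive, DMSO 0.5% negative; run in parallel with 48 h PbLuc assay at 37 °C, 5% CO2; viability by CellTiter-Glo luminescence, normalized to controls.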

| SMILES | cytotoxicity at 10 µM [%] |
| --- | --- |
| FC(F)(F)c1[nH]nc2c1CN(Cc1ccccc1)CC2 | 11.8 |
| c1ccc(C2CCN(c3cncc(-n4cccn4)n3)CC2)cc1 | -15.3 |
| O=C(NC1CCCC1)O[C@H]1COCCN(c2nc3ccccc3s2)C1 | -0.655 |
| O=C(C1=COCCO1)N1CC(Oc2nc3c(C(F)(F)F)cccc3s2)C1 | 36 |
| CCOc1ccc(S(=O)(=O)Nc2cnc(OC)nc2OC)cc1 | 44.7 |
| CC(C)N1CCN(C)CC1c1nnc2ccc(C(=O)N3CCCC3)cn12 (stereo not given) | -145 |
| COc1ccc(-c2c(C)nn3c(=N)c(C#N)n[nH]c23)cc1OC | 8.29 |
| Cc1cccc(NC2CCc3c2[nH]c(=O)n(C2CCCCC2)c3=O)c1C (stereo not given) | 5.05 |
| Cc1cnc(NC(=O)c2csc(NCC(C)C)n2)s1 | 34.4 |
| Cc1[nH]/c(=N\C(=O)c2csc(NC3CCCC3)n2)sc1C | 38.8 |
| CCOC(=O)Cn1cnc2nc3n(c2c1=O)CCC3 | -2.06 |
| Oc1cc(C2CCCN(Cc3cccs3)C2)nc(-c2ccccn2)n1 (stereo not given) | 29.5 |
| Oc1cc(C2CCCCN2Cc2cccs2)nc(-c2ccccn2)n1 (stereo not given) | 39.1 |
| Cc1nn(C)cc1C1=NS(=O)(=O)N(C)C(C(=O)Nc2ccc(Br)cc2)=C1 | 3.46 |
| COc1cccc(OC)c1CNC(Cc1ccsc1)c1ccc(C)cn1 (stereo not given) | 2.75 |
| CC(C)(C)n1nnnc1CN(Cc1ccccc1)Cc1ccc(Cl)cc1 | 28.8 |
| CN1CCc2nc(C3CCN(C(=O)CCC4CCCC4)CC3)ncc2C1 | -3.06 |
| Cc1cc(-c2cnc(NCc3cccnc3)nc2C(C)(C)C)on1 | 49.6 |
| NS(=O)(=O)c1ccc(NCc2ccccc2F)cc1C(F)(F)F | -10.2 |
| CCc1ccc(S(=O)(=O)N2CCCC(c3ncc[nH]3)C2)s1 (stereo not given) | 12.8 |
| CC(C)(C)OC(=O)N1CCCN(Cc2ccon2)c2ccccc21 | 11.1 |
| COc1ccc(C2CCCN2c2ccnc(C)c2Cl)c(OC)c1 (stereo not given) | 28.4 |

| SMILES | cytotoxicity at 10 µM [%] |
| --- | --- |
| Cn1nccc1C1CCN(Cc2cnn(-c3ccccc3)n2)CC1 | 27.2 |
| CN1CCN(c2ccc(NCc3ccc(OC(F)(F)F)cc3)cn2)CC1 | 14.9 |
| O=C(CN1CCCC(c2ncc[nH]2)C1)NCC(F)(F)F (stereo not given) | 9.37 |
| CC1CCN(CCNC(=O)c2sccc2C2CC2)CC1 | -144 |
| COCCN(Cc1ccccc1)C(=O)c1cnn(C)c1C | -144 |
| CCCn1c(=O)n(CCC(=O)N(C)Cc2ccc(C)o2)c2ccccc21 | -3.26 |
| CCc1nc(CN(C)C(=O)c2ccc(OCCCOC)nc2)cs1 | -19.5 |
| NC(=O)N1CCCN(C2CCc3ccc(F)cc32)CC1 (stereo not given) | 3.93 |
| Cc1cc(CN(C)Cc2csc(-c3ccc(C(C)C)cc3)n2)no1 | 41.1 |
| CC(CNC(=O)c1ccc(C#N)cc1)N1CCc2ccccc21 (stereo not given) | 2.84 |
| O=C(O)c1cc(S(=O)(=O)Nc2cccc3c2OCCO3)c(Cl)cc1F | -7.08 |
| CN(CCc1ccccn1)Cc1nccn1Cc1ccccc1 | 10.1 |
| CN(Cc1ccccc1OC(F)(F)F)C(=O)C1CC1 | 10.8 |
| CN(C)c1cc(C(=O)NCc2cccnc2-n2cncn2)ccn1 | 8.15 |
| CN(C)c1ncccc1NC(=O)C1CN(Cc2ccccc2)CCO1 (stereo not given) | 0.499 |
| CC(=O)c1cccc(OCCCC(=O)N(C)Cc2cnn(C)c2)c1 | -3.05 |
| CC(C)c1cc(C(=O)N2CCN(Cc3ccc(C#N)cc3)CC2)n[nH]1 | 26.3 |
| CC(C)c1noc(CN(Cc2ccc(F)cc2)C2CC2)n1 | 6.83 |
| Cc1n[nH]c(C)c1C1COCCN1C(=O)Cc1ccccc1F (stereo not given) | -2.46 |
| COC(C)(C)CNC(=O)N1CCCC1c1c(C)n[nH]c1C (stereo not given) | 1.76 |
| Cc1ccc(C)c(OC2CCN(C(=O)CNc3ccccc3Cl)CC2)c1 | 40.2 |
| Cc1nc2ccccc2nc1NCc1cccc(OCC2CCCO2)c1 (stereo not given) | 44.3 |

| SMILES | cytotoxicity at 10 µM [%] |
| --- | --- |
| CC(C)n1nc2c(cc1=O)CN(c1ncnc3ccsc13)CC2 | 60.6 |
| O=S(=O)(c1cccnc1)N1CCN(CC(O)c2ccccc2)CC1 (stereo not given) | 0.871 |
| CS(=O)(=O)Cc1noc(CN2CCc3c(Cl)cccc3C2)n1 | -4.07 |
| CS(=O)(=O)c1cccc(OCC(=O)N2CCCC2c2ccccc2Cl)c1 (stereo not given) | 4.36 |
| Fc1ccc(C(NCc2nnc(-c3ccco3)o2)C2CCC2)cc1 (stereo not given) | -36.3 |
| COCC(=O)Nc1nccn1Cc1ccc(Br)cc1 | -55.1 |
| Cc1nc(CN2CCCC(Nc3ncnc4c3CCC4)C2)no1 (stereo not given) | 34.3 |
| CN(Cc1ccc(Cl)s1)C(=O)CN(C)C1CCc2ccccc21 (stereo not given) | 18.1 |
| O=C(CN1CCc2sccc2C1)Nc1ccnc2ccnn12 | 46.8 |
| CC(=O)c1c(F)cccc1N1CCC(Cc2cccnc2)CC1 | 43.6 |
| Cc1cnn(CC2CN(c3ncnc4ccsc34)CCO2)c1 (stereo not given) | 53.2 |
| COCC(=O)N1C[C@H]2CCC[C@@]2(COC)C1 | 5.93 |
| CC(C)n1c2ccccc2c2c1cc(C(=O)N(C)C)n2C | -85.4 |
| CC(=O)N1CCOC2(CCN(C(=O)C3CC3)CC2)C1 | -106 |
| CN1CCN(Cc2cn3c(n2)CN(Cc2ccncc2)CC3)CC1 | -94.8 |
| COCCC(=O)N1CCC2(CN(Cc3cccc(Cl)c3)C2)C1 | -79.6 |
| Cc1[nH]c2ccccc2c1-c1ccnc(N[C@@H](C)CO)n1 | -6.52 |
| c1cc(-c2cn3nccc3nc2C2CCCCC2)nc(N2CCCC2)n1 | 10.7 |
| CSc1nccc(N2CCC3(CCCN(Cc4ccc(F)cc4)C3)C2)n1 (stereo not given) | 9.5 |
| c1ccc(C2CCN(c3ncnc4c3CCNC4)CC2)cc1 | 5.03 |
| COc1cccc(CN2CCC(CO)(Cc3ccc(Cl)cc3)CC2)c1O | -133 |
| COc1ccc2cc(C3CN(C(=O)CCNC(C)=O)CCO3)ccc2c1 (stereo not given) | 9.85 |

| SMILES | cytotoxicity at 10 µM [%] |
| --- | --- |
| CCCC1(CO)CCCN(Cc2nccs2)C1 (stereo not given) | 1.41 |
| CCOc1ccc(CN(CCOC)c2nc(C)nc3oc(C)nc23)cc1 | -30.2 |
| CCn1ncc(CNC(=O)c2cn(CCC3CCCCN3)nn2)c1C (stereo not given) | 2.72 |
| Cc1cc(Cl)ccc1C(=O)C1CCCN(Cc2cnc(N(C)C)s2)C1 (stereo not given) | -13.1 |
| Cc1ccc(C2(O)CCN(C(=O)CCn3ccc(=O)[nH]c3=O)CC2)nc1 | 1.99 |
| Cc1nn(C)c2nc(N(CCOc3ccccc3)CC3CCCO3)sc12 (stereo not given) | 46.8 |
| CCOC(=O)C1(Cc2ccc(Cl)cc2)CCN(Cc2ncc[nH]2)CC1 | -2.36 |
| COc1cc(Oc2cnc3ccccc3n2)ccc1CN1CCCC1 | 5.27 |
| Cc1ncsc1-c1ccn(CC(=O)Nc2cnn(C)n2)n1 | 93.8 |
| Cc1nn(-c2ccccc2)c(C)c1-c1ccnc(N2CCCNCC2)n1 | -9.5 |
| Cc1cc(C(F)(F)F)nn1CCNC(=O)C(C)n1ccnc1C(C)C (stereo not given) | -5.24 |
| CCc1ccc(C2CC(=O)Nc3cc(NS(C)(=O)=O)ccc32)o1 (stereo not given) | 86 |
| CCS(=O)(=O)CCNC1CCN(c2nc3ccc(Cl)cc3s2)CC1 | 32 |
| Cc1cc(N2CCCC(c3[nH]ncc3Cc3ccccc3)C2)nc(N)n1 (stereo not given) | 57.1 |
| CC(C)c1cc(C2CCN(C(=O)Cn3cnc4ccccc43)CC2)[nH]n1 | 51.8 |
| CCn1cc(-c2cc(-c3ccn(C)c3)nc(N)c2C#N)cc1C#N | 2.11 |
| Cc1ccc(OC2CCN(CCn3cncn3)CC2)cc1 | -1.67 |
| O=C(C1CCOCC1)N1CCC(OCc2cccnc2)CC1 | 2.12 |
| COc1ccccc1OCc1cc(C(=O)NC[C@@H]2CCCN2)n[nH]1 | -3.81 |
| CNc1nc(C)c(C(=O)N2C[C@@H](C(=O)O)[C@H](C3CC3)C2)s1 | 4.29 |
| CC(c1cccc(-c2nccn2CCc2cn[nH]c2)c1)N(C)C (stereo not given) | -4.83 |
| COc1ccc2cc(C3CN(C(=O)N(C)C)CCO3)ccc2c1 (stereo not given) | 4.26 |

| SMILES | cytotoxicity at 10 µM [%] |
| --- | --- |
| Nc1nccc(N2CCCC(CO)(CCOc3ccccc3)C2)n1 (stereo not given) | 46.7 |
| CCc1c(C)nc2cc(C3CCN(Cc4ccccc4F)C3)nn2c1O (stereo not given) | 1.7 |
| Cc1nn(C)c(Cl)c1C1CCCN1C(=O)c1ccc(C(N)=O)cn1 (stereo not given) | -32 |
| CCOC(=O)c1ccc(S(=O)(=O)NCc2cccnc2N(C)C)cc1 | 32.1 |
| O=C(NCCCNc1ccc(C(F)(F)F)cn1)c1ccc(F)cc1Br | 13.1 |
| N#Cc1ccc(CN2CCN(C(=O)c3cc(C4CC4)[nH]n3)CC2)cc1 | 18.9 |
| CCCS(=O)(=O)N1CCC2(CC1)CCn1c(-c3cnn(C)c3)cnc12 | -142 |
| CC(=O)N1CC[C@H]2[C@H](C[C@@H](Cn3cncn3)N2c2nccs2)C1 | -140 |
| CC(C)CN1C(=O)C2(CCN(Cc3nccs3)C2)c2ccccc21 (stereo not given) | 0.371 |
| COc1cc(N2CC[C@@H](O)[C@@H]2Cc2cccnc2)ncn1 | -77.9 |
| Fc1cccc(N2CCCC3(CN(Cc4ccncc4)CCO3)C2)c1 (stereo not given) | 8.98 |
| COc1cccc(-c2noc(C3CCN(Cc4ccccc4F)C3)n2)c1 (stereo not given) | -2.06 |
| COc1cc(N2CCCC3(CCN(c4cccnc4)C3=O)C2)ncn1 (stereo not given) | -103 |
| CN(C)CC(=O)N1CCC2(CC1)CN(c1ncccn1)CCO2 | -68.7 |
| CNC(=O)c1cc2c(nc1NCC(C)C)CCN(CC1CC1)CC2 | -158 |
| COc1cc(N2CCC3(CCCN(Cc4ccccn4)C3)C2)ncn1 (stereo not given) | -88.6 |
| NC(=O)N1CCC2(CCN(C(=O)c3cccnc3)CC2)C1 | -83 |
| Cc1nccc(NCc2cncc3c2CCN(CC2CC2)C3)n1 | -92.4 |
| CN(C)C(=O)CN1C(=O)C[C@@H]2[C@@H]1CCN2Cc1cccc(C#N)c1 | -61.3 |
| Cc1ccc(CN2CCCC3(CCN(Cc4ccoc4)CC3)C2)cc1 | -91 |
| Fc1cnc(N2CCN3C[C@H](Oc4cccnc4)C[C@H]3C2)nc1 | 13.1 |
| CCN1CCn2c(-c3cccc(F)c3)cnc2C12CCN(C(C)=O)CC2 | -1.09 |
